According to ChEMBL document CHEMBL2040739, “Effect of phosphodiesterase 7 (PDE7) inhibitors in experimental autoimmune encephalomyelitis mice. Discovery of a new chemically diverse family of compounds” (J Med Chem, 2012):
Active and inactive are the calls of the source. The rule behind the calls is not given here.

What was measured:
[1] = molecular target: T1, High affinity 3',5'-cyclic-AMP phosphodiesterase 7A (Homo sapiens, UniProt Q13946); experiment: Inhibition of human recombinant PDE7A1-mediated [3H]cAMP hydrolysis at 10 uM after 20 mins by scintillation proximity assay
Outline: (§1)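 Scintillation proximity assay with human recombinant full-length enzyme: PDE7A1 or PDE3A at 0.02 unit, or PDE7B at 0.5 unit. Enzyme incubated with 5 nCi [3H]cAMP for 20 min at 30 °C. SPA beads added, shaken 1 h at room temperature, then settled 30 min before counting. Single-point screens at 10 μM run in duplicate. IC50 from a sigmoidal dose−response fit.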

[2] = molecular target: T1, High affinity 3',5'-cyclic-AMP phosphodiesterase 7A; experiment: Inhibition of PDE7A1
[3] = molecular target: T1, High affinity 3',5'-cyclic-AMP phosphodiesterase 7A; experiment: Inhibition of human recombinant PDE7A1-mediated [3H]cAMP hydrolysis after 20 mins by scintillation proximity assay; outline: as §1
[4] = Cytotoxicity against rat microglia cells at 5 to 10 uM after 16 hrs by MTT assay; format: cell-based
Outline: (§2)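 Primary neonatal rat cortical astrocytes or microglia, after 1 week in culture, exposed to compound for 16 h. MTT at 0.5 mg/mL for 4 h, then solubilized in 10% SDS/0.01 M HCl for 12 h in the dark. Absorbance read at 595 nm. Six replications in three experiments.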

[5] = Cytotoxicity against rat astrocytes at 5 to 10 uM after 16 hrs by MTT assay; format: cell-based; conditions: astrocyte; outline: as §2
[6] = tested on: Microglia; experiment: Antiinflammatory activity in rat microglia cells assessed as inhibition of LPS-induced nitrite production at 5 to 10 uM incubated for 1 hr prior to LPS-challenge measured after 24 hrs by Griess method; format: functional, cell-based
Outline: (§3)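 Glial cells from neonatal rat cerebral cortex; microglia and astrocytes separated by shaking and cultured 1 week. Purity >98% by OX42 and GFAP staining. Microglia kept with 10 ng/mL GM-CSF. Cells given compound for 1 h, then LPS (10 μg/mL) for 24 h. Nitrite in the supernatant measured by Griess reaction at 492/540 nm. Mean ± SD of six replications in three experiments.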

[7] = tested on: Astrocyte; experiment: Antiinflammatory activity in rat astrocytes assessed as inhibition of LPS-induced nitrite production at 5 to 10 uM incubated for 1 hr prior to LPS-challenge measured after 24 hrs by Griess method; format: functional, cell-based; outline: as §3
[8] = molecular target: T2, cGMP-inhibited 3',5'-cyclic phosphodiesterase 3A (Homo sapiens, UniProt Q14432); experiment: Inhibition of human recombinant PDE3A-mediated [3H]cAMP hydrolysis at 10 uM after 20 mins by scintillation proximity assay; outline: as §1
[9] = molecular target: T2, cGMP-inhibited 3',5'-cyclic phosphodiesterase 3A; experiment: Inhibition of human recombinant PDE3A-mediated [3H]cAMP hydrolysis after 20 mins by scintillation proximity assay; outline: as §1
[10] = organism: Homo sapiens; experiment: Selectivity index, ratio of IC50 for human recombinant PDE7A1 to IC50 for human recombinant PDE3A
Outline: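 Ratio of IC50 values for PDE7A1 and PDE3A, each obtained by scintillation proximity assay with [3H]cAMP for 20 min at 30 °C.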

T2 sequence (Q14432 whole entry): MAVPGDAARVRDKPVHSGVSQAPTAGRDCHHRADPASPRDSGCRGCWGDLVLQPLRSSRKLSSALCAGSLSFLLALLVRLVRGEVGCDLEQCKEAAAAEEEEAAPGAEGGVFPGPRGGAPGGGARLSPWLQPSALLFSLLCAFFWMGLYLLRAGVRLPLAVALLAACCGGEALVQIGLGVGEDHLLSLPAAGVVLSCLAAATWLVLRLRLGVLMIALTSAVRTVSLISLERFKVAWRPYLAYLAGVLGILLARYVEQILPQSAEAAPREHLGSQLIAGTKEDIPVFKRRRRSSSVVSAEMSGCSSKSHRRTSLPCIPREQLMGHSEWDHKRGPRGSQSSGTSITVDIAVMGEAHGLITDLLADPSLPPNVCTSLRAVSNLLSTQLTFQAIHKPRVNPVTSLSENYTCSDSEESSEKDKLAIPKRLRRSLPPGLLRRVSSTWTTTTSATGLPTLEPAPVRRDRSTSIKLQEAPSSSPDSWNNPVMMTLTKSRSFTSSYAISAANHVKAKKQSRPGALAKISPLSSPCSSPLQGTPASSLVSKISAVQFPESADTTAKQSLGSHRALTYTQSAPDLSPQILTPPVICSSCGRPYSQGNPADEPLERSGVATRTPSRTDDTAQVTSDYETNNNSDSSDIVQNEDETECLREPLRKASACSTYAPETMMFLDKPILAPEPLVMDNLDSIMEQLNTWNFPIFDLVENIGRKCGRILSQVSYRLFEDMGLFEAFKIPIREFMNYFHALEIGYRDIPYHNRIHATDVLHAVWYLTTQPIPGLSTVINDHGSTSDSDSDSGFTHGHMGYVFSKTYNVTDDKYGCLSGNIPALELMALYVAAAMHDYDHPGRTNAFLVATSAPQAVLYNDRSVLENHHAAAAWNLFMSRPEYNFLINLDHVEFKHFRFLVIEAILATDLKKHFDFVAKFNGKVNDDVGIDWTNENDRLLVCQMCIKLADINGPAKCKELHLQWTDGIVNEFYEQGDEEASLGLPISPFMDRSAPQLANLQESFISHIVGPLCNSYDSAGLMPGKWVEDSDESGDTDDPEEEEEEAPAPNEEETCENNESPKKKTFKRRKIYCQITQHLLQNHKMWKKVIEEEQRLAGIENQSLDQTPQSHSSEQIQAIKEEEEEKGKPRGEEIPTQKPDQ
T1 sequence (Q13946 whole entry): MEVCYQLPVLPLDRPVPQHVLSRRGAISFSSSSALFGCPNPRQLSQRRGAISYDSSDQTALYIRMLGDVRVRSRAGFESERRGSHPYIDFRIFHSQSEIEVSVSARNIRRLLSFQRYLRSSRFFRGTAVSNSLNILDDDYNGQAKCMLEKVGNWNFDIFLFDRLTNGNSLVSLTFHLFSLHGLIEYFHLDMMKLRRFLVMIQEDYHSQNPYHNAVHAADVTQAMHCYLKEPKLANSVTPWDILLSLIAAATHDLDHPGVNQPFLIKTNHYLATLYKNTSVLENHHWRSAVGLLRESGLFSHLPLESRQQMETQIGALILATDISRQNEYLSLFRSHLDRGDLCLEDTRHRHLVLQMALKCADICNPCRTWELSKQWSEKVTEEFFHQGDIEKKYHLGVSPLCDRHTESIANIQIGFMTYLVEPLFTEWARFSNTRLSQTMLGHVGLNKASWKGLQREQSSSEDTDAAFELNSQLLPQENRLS

Row | Compound | inhibition [1] [%] | also measured
1 | CCOc1cc(C(=O)OCc2ccc(-c3ccc([N+](=O)[O-])cc3)o2)cc(OCC)c1OCC | 39.9 | 
2 | CCOc1cc(COC(=O)c2ccc(-c3ccc(C)cc3)o2)cc(OCC)c1OCC | 28 | 
3 | COc1cc(COC(=O)c2ccc(-c3cccc(C(F)(F)F)c3)o2)cc(OC)c1OC | 14 | 
4 | CCOc1cc(C(=O)OCc2ccc(-c3ccc(C)cc3)o2)cc(OCC)c1OCC | 16.4 | 
5 | CC1CCCCC1NC(=O)C(c1ccccc1Cl)N(CCc1ccccc1Cl)C(=O)CCl (stereo not given) |  | IC50 [2]: 0.88 µM
6 | CCOc1cc(C(=O)OCc2ccc(-c3ccccc3)o2)cc(OCC)c1OCC | 48.8 | IC50 [3]: 12.3 µM; Activity [4]: Non-toxic; Activity [5]: Non-toxic; Activity [6]: Active; Activity [7]: Active; inhibition [8]: 3%; IC50 [9]: 104 µM; Ratio IC50 [10]: 0.12
7 | COc1cc(COC(=O)c2ccco2)cc(OC)c1OC | 10 | 
8 | COc1cc(COC(=O)c2ccc(C)o2)cc(OC)c1OC | -9.9 | 
9 | CCOc1cc(COC(=O)c2ccc(-c3ccccc3)o2)cc(OCC)c1OCC | 30.8 | 
10 | COc1cc(C(=O)OCc2ccc(-c3ccc(Cl)cc3Cl)o2)cc(OC)c1OC | 24.4 | 

Continued, in another order:

Row | inhibition [1] [%] | Compound | also measured
11 | 41.6 | COc1ccc(COC(=O)c2ccc(-c3ccc(Cl)cc3[N+](=O)[O-])o2)cc1 | 
12 | 38.3 | COc1cc(COC(=O)c2ccc(-c3ccc(Cl)cc3Cl)o2)cc(OC)c1OC | 
13 | 44.8 | COc1ccc(COC(=O)c2ccc(-c3ccccc3)o2)cc1 | 
14 | 34.6 | COc1cc(COC(=O)c2ccc(-c3ccccc3Cl)o2)cc(OC)c1OC | 
15 | 49.1 | COc1cc(COC(=O)c2ccc(-c3ccc(Cl)cc3[N+](=O)[O-])o2)cc(OC)c1OC | IC50 [3]: 7.31 µM; Activity [4]: Non-toxic; Activity [5]: Non-toxic; Activity [6]: Active; Activity [7]: Active; inhibition [8]: 11%
16 | 28.8 | COc1cc(COC(=O)c2ccc(-c3ccc(C)cc3[N+](=O)[O-])o2)cc(OC)c1OC | 
